pIC50: −log10 of the molar value. ≈ marks a conversion by molar mass, not a printed value.
Experiments:
Escherichia coli [1] = experiment: Antibacterial activity against Escherichia coli ATCC 29425 after 3 hrs by MTT assay; format: functional, organism-based; details: ATCC 29425, 3 h
Summary of the method: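 Overnight (16 h) culture diluted 50-fold into LB, grown to OD600 ∼0.4, then diluted 500-fold and plated. Compound 2-fold serial dilutions from 0.3 mM; 3 h at 37 °C to mid-exponential phase. Viability read by MTT (2–4 h, then detergent 2 h at 23 °C in dark), absorbance 570 nm. IC50 by nonlinear regression, mean of two independent experiments.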

Saccharomyces cerevisiae = experiment: Toxicity in Saccharomyces cerevisiae ATCC 208352 after 36 hrs by broth dilution method; format: organism-based; details: ATCC 208352, 36 h
Summary of the method: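 Yeast growth inhibition run in YPD medium: inoculum prepared by 50-fold dilution, growth to OD600 ∼0.4, then 500-fold dilution. Compound serially diluted from 0.5 mM; plates held 36 h at 37 °C; absorbance at 570 nm. IC50 by nonlinear regression, mean of two independent experiments.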

[2] = Inhibition of Escherichia coli UPPS-mediated condensation of FPP with IPP by spectrophotometric analysis
Summary of the method: (§1)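 Continuous spectrophotometric assay of FPP + IPP condensation by purified recombinant UPPS (EcUPPS or SaUPPS): 350 μM IPP, 35 μM FPP, 400 μM MESG to follow PPi release, 20 mM Tris·HCl pH 7.5, 0.01% v/v Triton X-100, 1 mM MgCl2.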

[3] = Inhibition of Staphylococcus aureus UPPS-mediated condensation of FPP with IPP by spectrophotometric analysis; summary of the method: as §1
Bacillus subtilis [4] = experiment: Antibacterial activity against Bacillus subtilis subsp. subtilis ATCC 6051 after 12 to 16 hrs by broth dilution method; format: functional, organism-based
Summary of the method: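 Microbroth dilution: 16 h LB culture diluted 50-fold, grown to OD600 ∼0.4, diluted 500-fold into LB and plated. Compound serially diluted from 0.5 mM; incubation 12–16 h at 37 °C; growth read as absorbance at 570 nm. IC50 by nonlinear regression, averaged over two independent experiments.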

Escherichia coli [5] = experiment: Antibacterial activity against Escherichia coli MC4100 after 16 hrs by microbroth dilution method; format: functional; details: MC4100, 16 h
Summary of the method: (§2)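 Stationary-phase cultures grown in LB broth at 37 °C, adjusted to OD600 0.016 in LB, then added to 96-well plates. 2-fold dilutions from 0.25 to 64 μg mL–1, with kanamycin (1–32 μg mL–1) and DMSO as controls. Incubated covered at 37 °C for 16 h with shaking. MIC taken as the lowest concentration suppressing at least 99% of growth, judged by turbidity.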

Staphylococcus aureus = experiment: Antibacterial activity against methicillin-resistant Staphylococcus aureus USA300 after 16 hrs by microbroth dilution method; format: functional; details: USA300, 16 h
Summary of the method: (§3)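 Stationary-phase cultures grown in brain–heart infusion medium at 37 °C, adjusted to OD600 0.016 in BHI, then plated. 2-fold dilutions from 0.25 to 64 μg mL–1 with DMSO as vehicle control. Kanamycin (1–32 μg mL–1) was the control for L. monocytogenes and gentamycin (1–64 μg mL–1) for S. aureus and E. faecalis. Incubated covered at 37 °C for 16 h with shaking. MIC was the concentration giving at least 99% growth suppression by turbidity.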

Listeria monocytogenes = experiment: Antibacterial activity against Listeria monocytogenes 4b F2365 after 16 hrs by microbroth dilution method; format: functional; details: 4b F2365, 16 h; summary of the method: as §3
Enterococcus faecalis [6] = experiment: Antibacterial activity against vancomycin-resistant Enterococcus faecalis U503 after 16 hrs by microbroth dilution method in presence of vancomycin; format: functional; details: U503, 16 h
Bacillus anthracis [7] = experiment: Antibacterial activity against Bacillus anthracis Sterne after 16 hrs by microbroth dilution method; format: functional
Enterococcus faecalis [8] = experiment: Antibacterial activity against vancomycin-resistant Enterococcus faecalis U503 after 16 hrs by microbroth dilution method; format: functional; details: U503, 16 h; summary of the method: as §3
Pseudomonas putida = experiment: Antibacterial activity against Pseudomonas putida after 16 hrs by microbroth dilution method; format: functional; summary of the method: as §2
Bacillus anthracis [9] = experiment: Antibacterial activity against Bacillus anthracis Sterne after 16 hrs by microbroth dilution method in presence of ampicillin; format: functional
Bacillus subtilis [10] = experiment: Antibacterial activity against Bacillus subtilis 168 after 16 hrs by microbroth dilution method; format: functional; details: subsp. subtilis str. 168, 16 h; summary of the method: as §2

With `O=C1/C(=C\c2cccc(O)c2O)SC(=S)N1Cc1ccco1` as the compound, how does the pIC50 (Escherichia coli [1]) read?
The pIC50 was under 3.70.

What about the pIC50 (Saccharomyces cerevisiae) of the same compound?
The pIC50 was under 3.70.

And the pIC50 [2]?
Its pIC50 is under 4.00.

And the pIC50 [3]?
The pIC50 was 5.28.

And the pIC50 (Bacillus subtilis [4])?
The pIC50 was under 3.70.

With `CCN1C(=O)/C(=C/c2ccc(OC)cc2)SC1=S` as the compound, how does the pIC50 (Escherichia coli [1]) read?
The pIC50 was under 3.70.

What about the pIC50 (Saccharomyces cerevisiae) of the same compound?
The pIC50 was under 3.70.

And the pIC50 [2]?
Its pIC50 is under 4.00.

And the pIC50 [3]?
Its pIC50 is under 4.00.

And the pIC50 (Bacillus subtilis [4])?
The pIC50 was under 3.70.

With `CC1=CC(=O)/C(=C\N2C(=O)/C(=C/c3cccc(O)c3)SC2=S)C(=O)O1` as the compound, how does the pIC50 (Escherichia coli [1]) read?
Its pIC50 is under 3.70.

What about the pIC50 (Saccharomyces cerevisiae) of the same compound?
The pIC50 was under 3.70.

What about the pIC50 [2] of the same compound?
Its pIC50 is under 4.00.

What about the pIC50 [3] of the same compound?
Its pIC50 is under 4.00.

What about the pIC50 (Bacillus subtilis [4]) of the same compound?
The pIC50 was under 3.70.

Which results are given for `CCN1C(=O)/C(=C/c2ccc(OCC(=O)O)cc2)SC1=S`?
pIC50 (Escherichia coli [1]): < 3.70; pIC50 (Saccharomyces cerevisiae): < 3.70; pIC50 [2]: < 4.00; pIC50 [3]: < 4.00; pIC50 (Bacillus subtilis [4]): < 3.70

With `Cc1cc(Cl)ccc1-c1ccc(/C=C2\SC(=S)N(CC(=O)O)C2=O)o1` as the compound, how does the MIC (Escherichia coli [5]) read?
Its MIC is over 64 µg/mL.

What about the pIC50 (Escherichia coli [1]) of the same compound?
The pIC50 was under 3.70.

And the MIC (Staphylococcus aureus)?
Its MIC is 8 µg/mL (≈ 20.3 µM).

What about the MIC (Listeria monocytogenes) of the same compound?
Its MIC is 4 µg/mL (≈ 10.2 µM).

And the pIC50 (Saccharomyces cerevisiae)?
The pIC50 was under 3.70.

And the MIC (Enterococcus faecalis [6])?
Its MIC is 1.78 µg/mL.

What about the pIC50 [2] of the same compound?
Its pIC50 is 3.59.

And the MIC (Bacillus anthracis [7])?
The MIC was 1 µg/mL (≈ 2.54 µM).

And the MIC (Enterococcus faecalis [8])?
Its MIC is 1 µg/mL (≈ 2.54 µM).

And the MIC (Pseudomonas putida)?
The MIC was over 64 µg/mL.

What about the pIC50 (Bacillus subtilis [4]) of the same compound?
Its pIC50 is 5.54.

And the MIC (Bacillus anthracis [9])?
The MIC was 1.24 µg/mL.

Which results are given for `COc1cccc(/C=C2\SC(=S)N(Cc3ccco3)C2=O)c1OC`?
pIC50 (Escherichia coli [1]): < 3.70; pIC50 (Saccharomyces cerevisiae): < 3.70; pIC50 [2]: < 4.00; pIC50 [3]: < 4.00; pIC50 (Bacillus subtilis [4]): < 3.70

With `CN1C(=O)/C(=C/c2ccc(-c3cc(Cl)ccc3Cl)o2)SC1=S` as the compound, how does the pIC50 (Escherichia coli [1]) read?
The pIC50 was under 3.70.

What about the pIC50 (Saccharomyces cerevisiae) of the same compound?
Its pIC50 is under 3.70.

What about the pIC50 [2] of the same compound?
Its pIC50 is under 3.70.

And the pIC50 [3]?
The pIC50 was under 3.70.

And the pIC50 (Bacillus subtilis [4])?
Its pIC50 is under 3.70.

With `CCOc1cc(/C=C2\SC(=S)N(c3ccc(F)cc3)C2=O)ccc1O` as the compound, how does the pIC50 (Escherichia coli [1]) read?
Its pIC50 is under 3.70.

What about the pIC50 (Saccharomyces cerevisiae) of the same compound?
Its pIC50 is under 3.70.

What about the pIC50 [2] of the same compound?
The pIC50 was 4.39.

And the pIC50 [3]?
Its pIC50 is 3.82.

What about the pIC50 (Bacillus subtilis [4]) of the same compound?
Its pIC50 is under 3.70.

Which results are given for `Cc1ccc(-c2ccc(/C=C3\SC(=S)N(CCCC(=O)O)C3=O)o2)c([N+](=O)[O-])c1`?
pIC50 (Escherichia coli [1]): < 3.70; pIC50 (Saccharomyces cerevisiae): < 3.70; pIC50 [2]: < 4.00; pIC50 [3]: 5.24; pIC50 (Bacillus subtilis [4]): 5.49

Which results are given for `CCOc1cccc(/C=C2\SC(=S)N(Cc3ccco3)C2=O)c1O`?
pIC50 (Escherichia coli [1]): < 3.70; pIC50 (Saccharomyces cerevisiae): < 3.70; pIC50 [2]: < 4.00; pIC50 [3]: < 4.00; pIC50 (Bacillus subtilis [4]): < 3.70

Which results are given for `O=C(O)CCN1C(=O)/C(=C/c2ccc(-c3ccc(Cl)cc3Cl)o2)SC1=S`?
MIC (Escherichia coli [5]): > 64 µg/mL; pIC50 (Escherichia coli [1]): < 3.70; MIC (Bacillus subtilis [10]): 0.125 µg/mL (≈ 0.292 µM); MIC (Staphylococcus aureus): 4 µg/mL (≈ 9.34 µM); MIC (Listeria monocytogenes): 0.125 µg/mL (≈ 0.292 µM); pIC50 (Saccharomyces cerevisiae): 3.74; pIC50 [2]: 5.68; pIC50 [3]: 5.62; MIC (Bacillus anthracis [7]): 0.25 µg/mL (≈ 0.584 µM); MIC (Enterococcus faecalis [8]): 4 µg/mL (≈ 9.34 µM); MIC (Pseudomonas putida): > 64 µg/mL; pIC50 (Bacillus subtilis [4]): 6.37

With `CC(=O)c1ccc(-c2ccc(/C=C3\SC(=S)N(c4ccccc4)C3=O)o2)cc1` as the compound, how does the pIC50 (Escherichia coli [1]) read?
Its pIC50 is under 3.70.

What about the pIC50 (Saccharomyces cerevisiae) of the same compound?
The pIC50 was under 3.70.

And the pIC50 [2]?
The pIC50 was 4.07.

And the pIC50 [3]?
The pIC50 was 4.49.

And the pIC50 (Bacillus subtilis [4])?
Its pIC50 is under 3.70.

With `CCOc1cc(/C=C2\SC(=S)N(c3cccc(F)c3)C2=O)ccc1OC(=O)c1cccs1` as the compound, how does the pIC50 (Escherichia coli [1]) read?
The pIC50 was under 3.70.

What about the pIC50 (Saccharomyces cerevisiae) of the same compound?
The pIC50 was under 3.70.

And the pIC50 [2]?
Its pIC50 is under 3.70.

And the pIC50 [3]?
The pIC50 was under 3.70.

And the pIC50 (Bacillus subtilis [4])?
The pIC50 was under 3.70.

Which results are given for `O=C(O)c1ccc(N2C(=O)/C(=C/c3ccc(Br)cc3)SC2=S)cc1`?
pIC50 (Escherichia coli [1]): < 3.70; pIC50 (Saccharomyces cerevisiae): < 3.70; pIC50 [2]: < 3.70; pIC50 [3]: 3.77; pIC50 (Bacillus subtilis [4]): < 3.70

Which results are given for `O=C1/C(=C/c2ccc(Cl)cc2Cl)SC(=S)N1Cc1ccco1`?
pIC50 (Escherichia coli [1]): < 3.70; pIC50 (Saccharomyces cerevisiae): < 3.70; pIC50 [2]: < 4.00; pIC50 [3]: < 4.00; pIC50 (Bacillus subtilis [4]): < 3.70

With `O=C(O)CCCCCN1C(=O)/C(=C/c2ccc(-c3cc(Cl)ccc3Cl)o2)SC1=S` as the compound, how does the pIC50 (Escherichia coli [1]) read?
Its pIC50 is under 3.70.

What about the pIC50 (Saccharomyces cerevisiae) of the same compound?
The pIC50 was under 3.70.

And the pIC50 [2]?
The pIC50 was under 4.00.

What about the pIC50 [3] of the same compound?
Its pIC50 is 5.42.

What about the pIC50 (Bacillus subtilis [4]) of the same compound?
Its pIC50 is 5.25.

With `CN(C)c1ccc(/C=C2\SC(=S)N(Cc3ccco3)C2=O)cc1` as the compound, how does the pIC50 (Escherichia coli [1]) read?
Its pIC50 is under 3.70.

What about the pIC50 (Saccharomyces cerevisiae) of the same compound?
Its pIC50 is under 3.70.

And the pIC50 [2]?
The pIC50 was under 4.00.

What about the pIC50 [3] of the same compound?
The pIC50 was under 4.00.

And the pIC50 (Bacillus subtilis [4])?
Its pIC50 is under 3.70.
